Screening results deposited in PubChem by several laboratories.
Compounds with a hit are over-represented: about 2% of the library has one in this group of screens.
TWEAK-Fn14 inh: inhibitors of TWEAK-Fn14 signaling, primary screen, luciferase reporter cells, uHTS; 2% of 360,000 active; TWEAK-stimulated Fn14 reporter cells, luciferase luminescence, 8 h; inhibition, % at 10 µM; in the data active = inhibition above about 50%
TROY signal inh: inhibitors of TROY-driven NF-kB signaling, primary screen, Q293 LMP1-TROYcd cells, NF-kB luciferase, uHTS. Q293 LMP1-TROYcd NF-kB luciferase reporter, 4 h. inhibition, % at 10 µM. 0.98% of 360,000 active. AID 1347056, 2019;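 active = compounds whose plate-normalised and pattern-corrected inhibition of the luciferase reporter signal at the single screening dose is 50% or more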
LGR2 antag: inhibitors of bursicon-induced LGR2 CRE-luciferase signal, primary screen, cell-based, HEK293, CRE-luciferase reporter, bursicon stimulation; bursicon-stimulated, 4 h; inhibition, % at 9.99 µM; 0.35% of 380,000 active; AID 720647, 2013;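 active = drop in luminescence signal, shown as inhibition above about 50% in the replicate tests, limit read from the data, passing the limit was not always enough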;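 note: agonist challenge used bursicon conditioned medium at about half maximal strength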
XiGFP reactiv: activators of inactive X chromosome reactivation, primary screen, imaging, XiGFP fibroblasts, GFP high-content imaging, set 2; XiGFP mouse fibroblasts, % GFP-positive cells imaging, 3 d; cells co-treated with 5-aza-dC sensitizer; scaled so ellipticine positive control = 100%; activation, % at 7.58 µM; 0.055% of 360,000 active;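 active = mean normalized replicate activation at least 10% and every replicate at or above 10%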;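 note: 0% = median of on-plate neutral control wells and 100% = ellipticine 6 µM median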
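System: 68-5-11 XiGFP fibroblast line | Buffer or medium: DMEM containing 5-aza-dC | Compound: Single point | Times: Compounds 3 days, fix/stain 15 min at room temperature | Benchmarks: Positive control ellipticine, 6 µM final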
CaV13 ICDI inh: Disruptors of the CACNA1D IQ motif to Ca2+-dependent inactivation inhibitor domain association, primary screening, Förster resonance energy transfer in intact living …; HEK cells, CFP/YFP FRET ICDI-IQ, plate reader, 10 min; percent FRET-ratio fall versus neutral wells; inhibition, % at 12.3 µM; 0.098% of 340,000 active;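 active = mean replicate inhibition of at least 30% and at least 1% of replicates passing that level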;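 note: 0% = median of the neutral control wells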
Starred values were filed as active, the others as inactive; nt = no result given.

SMILES | TWEAK-Fn14 inh | TROY signal inh | LGR2 antag | XiGFP reactiv | CaV13 ICDI inh
COc1ccc(NC(=S)Nc2cccc3ccccc23)cc1OC | 94* | 31 | -22 | 0 | -6
Cc1c(C(=O)OCCOc2ccccc2)[nH]c2c1C(=O)CCC2 | 82* | 66* | nt | nt | -1
CCCN1[C@@H]2Cn3c(ccc(-c4ccc(F)cc4)c3=O)[C@H]1[C@@H](C(=O)NCC)[C@@H]2CO | nt | nt | -2 | 0 | nt
COc1cc([N+](=O)[O-])ccc1-c1ccc(/C=N\n2cnnc2)o1 | -46 | -11 | 4 | 0 | -99
COc1ccc(-n2c(-c3ccc(Br)cc3)c[n+]3c2CCC3)cc1 | 23 | 27 | -25 | 0 | 9
c1coc(-c2nc(-c3ccco3)c(-c3ccco3)nc2-c2ccco2)c1 | 81* | 4 | 15 | nt | -2
NC(=S)NC1CC2CC1C1C=CCC21 (configuration not stated) | -1 | -1 | 0 | 1 | 12
COc1ccc(C(=O)/C(=C\c2ccco2)N2C=CC=CC2=C(C#N)C#N)cc1 | 11 | -9 | nt | nt | nt
O=C(CN1c2ccccc2Sc2ccccc21)NNC(=O)Nc1ccc(Cl)c(Cl)c1 | 23 | 59* | nt | 0 | -12
CCOC(=O)c1ccc(-c2c(-c3ccccc3OC)sc3ccc(OC)cc23)cc1F | -9 | 53* | nt | 0 | 5
Cc1cc(NCCCN2CCOCC2)n2ncc(-c3ccc(Cl)cc3)c2n1 | 30 | 19 | nt | nt | -5
O=C(C1CCN(S(=O)(=O)c2cccc3cccnc23)CC1)N1CCN(c2ccccn2)CC1 | 9 | -10 | nt | nt | nt
C[C@@H]1CCCCO[C@H](CN(C)Cc2ccncc2)[C@H](C)CN([C@@H](C)CO)C(=O)c2cc(NS(=O)(=O)c3ccccc3)ccc2O1 | nt | nt | 7 | 0 | nt
CC(=O)c1cccc(NC(=S)Nc2cccc3ccccc23)c1 | 37 | 57* | -46 | 0 | -7
CCN(CC)C(=O)c1cccc(-c2csc(C(O)c3cccc(Cl)c3)n2)c1 (configuration not stated) | 61* | 45 | 25 | 0 | -4
CCCc1cc(C(=O)O)c2ccccc2n1 | 8 | 20 | nt | nt | nt
CS(=O)(=O)N1C[C@@H]2C(c3ccc(-c4ccc(F)cc4)cc3)[C@H](C1)N2CC1CC1 (some centres not stated) | nt | nt | nt | 0 | nt
Clc1ccc(-n2ncc3c(NCc4cccnc4)ncnc32)cc1Cl | 19 | 51* | -67 | 0 | -2
CC(C)c1c(C(=O)N/N=C/c2ccc(OCc3ccc(F)cc3)cc2)nnn1-c1nonc1N | -48 | -4 | -54 | 0 | -6
O=C(Nc1ccc(N2CCOCC2)c(S(=O)(=O)Nc2ccccc2Cl)c1)c1ccccc1 | 14 | 17 | 5 | 0 | -6
CO[C@@H]1CN(C)C(=O)c2ccc(NC(=O)Nc3ccccc3)cc2OC[C@@H](C)N(CC2CC2)C[C@@H]1C | nt | nt | -6 | 2 | nt
CCN1[C@@H]2c3ccc(-c4ccccc4)c(=O)n3C[C@H]1[C@H](CO)[C@H]2C(=O)NCc1ccccc1 | nt | nt | 5 | 0 | nt
O=C1NCCOCn2nncc2CC[C@@H]1Cc1ccccc1 | nt | nt | nt | 0 | nt
N#Cc1c(Sc2ncc(C(F)(F)F)cc2Cl)nsc1C/C=N\OCc1ccccc1Br | 67* | nt | -14 | nt | -5
Cc1cc2[nH]c3c(c[n+](C)c4ccccc34)c2cc1C | -149 | 26 | 100* | 0 | -5
SMILES | TWEAK-Fn14 inh | TROY signal inh | LGR2 antag | XiGFP reactiv | CaV13 ICDI inh
O=C(c1cc(-c2ccccc2)n[nH]1)N1CCc2c([nH]c3ccccc23)C1c1ccccn1 (configuration not stated) | 59* | 41 | 1 | 0 | -4
CO[C@H]1CN(C)C(=O)c2ccc(NC(=O)Nc3ccccc3Cl)cc2OC[C@@H](C)NC[C@@H]1C | nt | nt | -3 | 0 | nt
COc1ccc(C(=O)c2coc3ccc(O)cc23)cc1 | 56* | -9 | 37 | 0 | -20
O=C(Nc1ccc(-n2cnnn2)cc1)c1cn2ccccc2n1 | 27 | -48 | -32 | 0 | -9
Cc1ccc(NN2C(=O)C=CC2=O)cc1 | 53* | 36 | 7 | 0 | -3
CC(=O)NC(=C(Cl)Cl)S(=O)(=O)c1ccccc1 | 33 | -6 | 26 | 0 | -3
O=C(Cc1ccccn1)NCC[C@H]1CC[C@H](NC(=O)Nc2ccccc2)[C@H](CO)O1 | nt | nt | 19 | 0 | nt
CCSc1ncc(/C=N/Nc2ccc([N+](=O)[O-])cc2)n1C | -46 | -65 | nt | nt | -18
CC(NC(=O)COC(=O)/C(=C/c1cccs1)c1cccs1)c1ccccc1 (configuration not stated) | 50* | 39 | 10 | 0 | -5
CCC(OC(=O)c1ccc(S(C)(=O)=O)c([N+](=O)[O-])c1)C(=O)NC1C2CC3CC(C2)CC1C3 (configuration not stated) | 100* | 41 | 6 | 0 | -6
CCN(CC)S(=O)(=O)c1cc(NC(=O)Cn2ncc(Cl)c(Cl)c2=O)ccc1C | 98* | 89* | 25 | 0 | 0
CCC(=O)Nc1c(C#N)c2nc3ccccc3nc2n1-c1ccc(C)cc1 | 13 | 3 | -3 | 0 | -3
O=C(Nc1ccc([N+](=O)[O-])cc1Cl)c1cccc([N+](=O)[O-])c1 | -2 | -23 | -10 | 0 | -4
COc1cccc(C(=O)Nc2nnc(SCC(=O)NC3CC3)s2)c1 | -5 | -27 | -8 | nt | -2
C[C@@H]1CN([C@H](C)CO)C(=O)c2cc(Br)cnc2O[C@H]1CN(C)C(=O)C1CC1 | nt | nt | 2 | -1 | nt
O=C(O)COc1ccccc1/C=C1\C(=O)Nc2ccc(Br)cc21 | 36 | 13 | -3 | 0 | -1
c1ccc(-n2cnc3cc(NCc4cccs4)ccc32)cc1 | 93* | 83* | nt | nt | -4
Cc1c(CNCCCc2ccccc2)c(C(=O)O)c(C)n1Cc1ccccc1 | 39 | 52* | -46 | 0 | 2
C[C@@H]1CN([C@H](C)CO)C(=O)c2cc(C#CCN(C)C)cnc2O[C@H]1CN(C)S(=O)(=O)c1cn(C)cn1 | nt | nt | -14 | -2 | nt
